From ChEMBL document CHEMBL1122908, “10-Ketonaltrexone and 10-ketooxymorphone” (J Med Chem, 1985)
pIC50, pKi: −log10 of the molar value.

Tests used:
[1] = target: Mu-type opioid receptor (Cavia porcellus) (UniProt P97266); assay: Dose ratio due to Antagonist Effect at a concentration of 100 nM by normorphine, Opioid receptor mu 1 in the guinea pig ileum longitudinal muscle myenteric plexus.; format: functional, tissue-based
Summary of the method: (§1)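 Isolated guinea pig ileum myenteric plexus–longitudinal muscle and mouse vas deferens. Agonists were normorphine (μ) and ethylketazocine (κ) in both tissues, and (D-Ala2,D-Leu5)enkephalin (δ) in vas deferens. The shift in IC50 is given as dose ratio, mean ± SEM of three to five separate experiments.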

[2] = target: Kappa-type opioid receptor (Cavia porcellus) (UniProt P41144); assay: Dose ratio due to Antagonist Effect at a concentration of 100 nM by ethylketazocine, Opioid receptor kappa 1 in the guinea pig ileum longitudinal muscle myenteric plexus.; format: functional, tissue-based; summary of the method: as §1
[3] = target: Delta-type opioid receptor (Mus musculus) (UniProt P32300); assay: Dose ratio due to Antagonist Effect at a concentration of 1000 nM by (D-Ala2, D-Leu5)enkephalin, Opioid receptor delta 1 in mouse vas deferens.; format: functional
Summary of the method: as §1, with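 “vas deferens. […] The shift” for “vas deferens. The shift”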

Mu-type opioid receptor = Mu-type opioid receptor (Cavia porcellus, UniProt P97266); assay: Inhibitory binding constant in guinea pig brain homogenate was reported at mu site at a temperature 25 degree Centigrade labeled with [3H](D-Ala2-MePhe4,Gly-ol5)enkephalin(1 nM); format: tissue-based
[4] = target: Mu-type opioid receptor (Mus musculus) (UniProt P42866); assay: Dose ratio due to Antagonist Effect at a concentration of 100 nM by normorphine, Opioid receptor mu 1 in mouse vas deferens.; format: functional; summary of the method: as §1
[5] = target: Kappa-type opioid receptor (Mus musculus) (UniProt P33534); assay: Dose ratio due to Antagonist Effect at a concentration of 100 nM by ethylketazocine, Opioid receptor kappa 1 in mouse vas deferens.; format: functional; summary of the method: as §1
[6] = target: Kappa-type opioid receptor (Cavia porcellus, UniProt P41144); assay: (§2) Inhibitory binding constant in guinea pig brain homogenate was reported at Opioid receptor kappa 1 at temperature 25 degree Celsius labeled with (-)-[3H]immazocine (0.1 nM).; format: tissue-based
Mus musculus = species: Mus musculus; assay: Agonist activity in the mouse vas deferens.; format: functional
Summary of the method: (§3)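 Isolated guinea pig ileum myenteric plexus–longitudinal muscle or mouse vas deferens preparations, run at 25 °C, testing opioid agonist potency.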

[7] = target: Mu-type opioid receptor (Cavia porcellus) (UniProt P97266); assay: Inhibitory binding constant in guinea pig brain homogenate was reported at mu site at a temperature 25 degree Celsius labeled with [3H](D-Ala2-MePhe4,Gly-ol5)enkephalin(1nM); format: tissue-based
Cavia porcellus = species: Cavia porcellus; assay: Agonist activity in the guinea pig ileum longitudinal muscle myenteric plexus.; format: functional; summary of the method: as §3
[8] = target: Kappa-type opioid receptor (Cavia porcellus) (UniProt P41144); assay: as §2; format: tissue-based

Kappa-type opioid receptor (Cavia porcellus), sequence (P41144 whole entry): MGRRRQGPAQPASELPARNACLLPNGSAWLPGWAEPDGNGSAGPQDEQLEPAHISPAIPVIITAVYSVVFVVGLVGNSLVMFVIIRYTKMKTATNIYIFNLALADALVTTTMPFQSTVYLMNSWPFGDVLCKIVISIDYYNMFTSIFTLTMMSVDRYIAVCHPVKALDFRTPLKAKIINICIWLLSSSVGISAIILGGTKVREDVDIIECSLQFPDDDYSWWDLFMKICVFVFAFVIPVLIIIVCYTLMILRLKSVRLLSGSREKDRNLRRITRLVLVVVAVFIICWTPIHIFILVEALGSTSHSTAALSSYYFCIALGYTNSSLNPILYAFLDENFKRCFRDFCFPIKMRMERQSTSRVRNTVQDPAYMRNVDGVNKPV
Mu-type opioid receptor (Cavia porcellus), sequence (P97266 whole entry): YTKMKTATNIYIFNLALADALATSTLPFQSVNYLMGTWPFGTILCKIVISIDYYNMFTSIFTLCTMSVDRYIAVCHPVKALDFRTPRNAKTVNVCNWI
Kappa-type opioid receptor, sequence (P41144 whole entry): as the sequence (P41144 whole entry) above
Delta-type opioid receptor (Mus musculus), sequence (P32300 whole entry): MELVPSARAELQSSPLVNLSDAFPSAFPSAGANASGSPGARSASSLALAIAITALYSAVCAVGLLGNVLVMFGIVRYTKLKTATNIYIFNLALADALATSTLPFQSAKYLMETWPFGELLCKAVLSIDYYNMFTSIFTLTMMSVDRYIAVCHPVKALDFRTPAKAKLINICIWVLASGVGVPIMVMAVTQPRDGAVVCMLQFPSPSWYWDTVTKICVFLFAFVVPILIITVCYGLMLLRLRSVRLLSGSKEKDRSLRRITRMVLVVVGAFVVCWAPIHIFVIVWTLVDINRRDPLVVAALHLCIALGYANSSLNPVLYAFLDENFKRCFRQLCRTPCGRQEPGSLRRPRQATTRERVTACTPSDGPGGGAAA
Kappa-type opioid receptor (Mus musculus), sequence (P33534 whole entry): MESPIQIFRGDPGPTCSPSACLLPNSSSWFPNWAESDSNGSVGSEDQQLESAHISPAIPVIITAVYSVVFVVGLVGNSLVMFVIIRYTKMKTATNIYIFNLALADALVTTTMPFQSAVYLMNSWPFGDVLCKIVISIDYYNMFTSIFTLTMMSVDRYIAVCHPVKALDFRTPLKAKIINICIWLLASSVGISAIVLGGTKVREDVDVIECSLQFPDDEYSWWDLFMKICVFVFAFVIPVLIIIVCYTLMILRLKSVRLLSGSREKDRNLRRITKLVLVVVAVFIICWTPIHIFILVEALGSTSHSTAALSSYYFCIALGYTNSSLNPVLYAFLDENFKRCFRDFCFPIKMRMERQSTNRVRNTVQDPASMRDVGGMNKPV
Mu-type opioid receptor (Mus musculus), sequence (P42866 whole entry): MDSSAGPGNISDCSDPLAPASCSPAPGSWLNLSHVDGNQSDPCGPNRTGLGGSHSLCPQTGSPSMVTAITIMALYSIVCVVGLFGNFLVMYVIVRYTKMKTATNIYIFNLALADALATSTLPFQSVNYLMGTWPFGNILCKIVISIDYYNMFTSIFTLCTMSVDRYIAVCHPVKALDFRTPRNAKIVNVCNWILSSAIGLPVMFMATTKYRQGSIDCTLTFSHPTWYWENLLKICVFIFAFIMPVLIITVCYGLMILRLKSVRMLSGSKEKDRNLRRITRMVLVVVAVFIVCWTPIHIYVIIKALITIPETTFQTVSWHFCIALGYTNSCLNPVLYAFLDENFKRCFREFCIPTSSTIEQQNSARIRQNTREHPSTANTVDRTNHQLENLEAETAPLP
Mu-type opioid receptor, sequence (P97266 whole entry): as the sequence (P97266 whole entry) above

SMILES | Dose ratio [1] | Dose ratio [2] | Dose ratio [3] | pKi (Mu-type opioid receptor) | Dose ratio [4] | Dose ratio [5] | pKi [6] | pIC50 (Mus musculus) | inhibition [7] [%] | pIC50 (Cavia porcellus) | inhibition [8] [%]
O=C1c2ccc(O)c3c2C24CCN(CC5CC5)C1[C@]2(O)CCC(=O)[C@@H]4O3 (stereo partly drawn) [KETONALTREXONE] | 1.84 | 1.58 | 0.71 | 7.51 | 0.57 | 0.93 | 6.99 |  |  |  | 
CN1CCC23c4c5ccc(O)c4O[C@H]2C(=O)CC[C@@]3(O)C1C5=O (stereo partly drawn) [KETOXYMORPHONE] |  |  |  |  |  |  |  | < 6.00 | 19 | < 6.00 | 17
CN1CC[C@]23c4c5ccc(O)c4O[C@H]2C(=O)CC[C@@]3(O)[C@H]1C5 [OXYMORPHONE] |  |  |  |  |  |  |  | 7.11 |  | 7.62 | 
